Data taken from paper PMC5862033 (Molecular psychiatry, 2017).

Key:
[1] = study did not use labelled OT; cited from earlier work
[2] = used as correction in blood contamination formula; cited from earlier work
[3] = statement in discussion, no reference given; cited from earlier work
[4] = d5 OT pharmacokinetics in plasma and CSF after IN and IV administration; assay type: in vivo, rhesus monkeys (Macaca Mulatta); settings: for Drug targeting efficiency percentage (DTE%), single monkey: 80 IU d5 OT IN vs IV, AUC0-60 min, individual monkey
In short: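 Rhesus monkeys sedated IM: ketamine (10 mg/kg), dexdomitor (0.01 mg/kg), glycopyrrolate 0.01 mg/kg i.m.; 80 IU deuterated test compound given IN or IV (1 mL normal saline, leg vein), IN saline control, counterbalanced weekly sessions. Blood and CSF drawn pre-dose and 10–60 min. Samples acetonitrile-precipitated, SPE-cleaned at pH 3.0, LC-MS/MS. Non-compartmental AUC0–60, Cmax, Tmax; bioavailability and DTE from AUC ratios.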

CC[C@H](C)[C@@H]1NC(=O)[C@H](Cc2ccc(O)cc2)NC(=O)[C@@H](N)CSSC[C@@H](C(=O)N2CCC[C@H]2C(=O)N[C@@H](CC(C)C)C(=O)NCC(N)=O)NC(=O)[C@H](CC(N)=O)NC(=O)[C@H](CCC(N)=O)NC1=O [OT, Oxytocin]
Fraction of OT crossing the BBB [1]: ~ .002%
Fraction of OT that is not protein bound [2]: 0.7

atosiban
Passage of the BBB [3]: does not pass the BBB

d5-oxytocin [d5 OT]
Drug targeting efficiency percentage (DTE%), single monkey ([4]; first of 4 values listed): 33.6%
Drug targeting efficiency percentage (DTE%), single monkey ([4]; second of 4 values listed): 50.5%
Drug targeting efficiency percentage (DTE%), single monkey ([4]; third of 4 values listed): 154.6%
Bioavailability post IN administration for plasma and CSF ([4]; 100 x (AUC IN/AUC IV), 80 IU d5 OT, plasma and CSF, values only in words): similar, albeit low
